Measured values from ChEMBL document CHEMBL4354800, “Amphiphilic nebramine-based hybrids Rescue legacy antibiotics from intrinsic resistance in multidrug-resistant Gram-negative bacilli” (Eur J Med Chem, 2019).

What was measured:
Format in all cases: functional
Acinetobacter baumannii = assay: Antimicrobial activity against multidrug-resistant Acinetobacter baumannii AB92247 incubated for 18 hrs by broth dilution method; settings: AB92247, 18 h
Procedure, shortened: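 Broth microdilution per CLSI: overnight cultures set to 0.5 McFarland in saline, diluted 1:50 in Mueller-Hinton broth to a final 5 × 10^5 CFU/mL, added to 2-fold serial dilutions, incubated 18 h at 37 °C; MIC is the lowest concentration without visible turbidity, confirmed at 590 nm.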

Escherichia coli [1] = assay: Synergistic antibacterial activity against Escherichia coli ATCC 25922 assessed as fractional inhibitory concentration index in presence of rifampicin incubated for 18 hrs by broth dilution method
Procedure, shortened: (§1)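 Checkerboard titration of the adjuvant against the antibiotic, run under the CLSI microdilution conditions (MHB, 5 × 10^5 CFU/mL, 18 h, 37 °C). Each agent's FIC is its MIC in combination divided by its MIC alone; FICI is the sum of the two FICs. FICI ≤0.5 was read as synergy, >0.5–4.0 as no interaction, and >4.0 as antagonism.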

Klebsiella pneumoniae = assay: Synergistic antibacterial activity against Klebsiella pneumoniae 113254 assessed as fractional inhibitory concentration index in presence of minocycline incubated for 18 hrs by broth dilution method; procedure, shortened: as §1
Escherichia coli [2] = assay: Synergistic antibacterial activity against Escherichia coli 94474 assessed as fractional inhibitory concentration index in presence of rifampicin incubated for 18 hrs by broth dilution method; procedure, shortened: as §1
Escherichia coli [3] = assay: Synergistic antibacterial activity against Escherichia coli 94474 assessed as fractional inhibitory concentration index in presence of minocycline incubated for 18 hrs by broth dilution method; procedure, shortened: as §1
Pseudomonas aeruginosa [4] = assay: Potentiation of minocycline-induced antimicrobial activity against MDR/XDR Pseudomonas aeruginosa isolate 101243 devoid of GyrA Thr83Ile mutant assessed as minocycline MIC80 incubated for 18 hrs by broth microdilution method (reference value: 32 microg/ml); settings: isolate 101243, 18 h
Pseudomonas aeruginosa [5] = assay: Potentiation of minocycline-induced antibacterial activity against MDR/XDR Pseudomonas aeruginosa isolate 101243 devoid of GyrA T83I mutant assessed as fold reduction in minocycline MIC at 7.5 uM incubated for 18 hrs by broth microdilution method
Pseudomonas aeruginosa [6] = assay: Potentiation of minocycline-induced antibacterial activity against MDR/XDR Pseudomonas aeruginosa isolate 100036 harboring GyrA T83I mutant assessed as fold reduction in minocycline MIC at 7.5 uM incubated for 18 hrs by broth microdilution method
Pseudomonas aeruginosa [7] = assay: Potentiation of ciprofloxacin-induced antibacterial activity against MDR/XDR Pseudomonas aeruginosa isolate 91433 devoid of GyrA T83I mutant assessed as fold reduction in ciprofloxacin MIC at 7.5 uM incubated for 18 hrs by broth microdilution method

SMILES	MIC (Acinetobacter baumannii)	fractional inhibitory concentration index (FICI) (Escherichia coli [1])	fractional inhibitory concentration index (FICI) (Klebsiella pneumoniae)	fractional inhibitory concentration index (FICI) (Escherichia coli [2])	fractional inhibitory concentration index (FICI) (Escherichia coli [3])	MIC80 (Pseudomonas aeruginosa [4])	fold change (FC) (Pseudomonas aeruginosa [5])	fold change (FC) (Pseudomonas aeruginosa [6])	fold change (FC) (Pseudomonas aeruginosa [7])
Cl.Cl.Cl.Cl.Cl.NC[C@H]1O[C@H](O[C@H]2[C@H](OCCCCCCCCCCCCN3CCN(c4cc5c(cc4F)c(=O)c(C(=O)O)cn5C4CC4)CC3)[C@@H](O)[C@H](N)C[C@@H]2N)[C@H](N)C[C@@H]1O	128 µg/mL	0.133	0.504	0.004 - 0.035	0.063 - 0.078				
COc1c(N2C[C@@H]3CCCN(CCCCCCCCCCCCO[C@@H]4[C@@H](O)[C@H](N)C[C@H](N)[C@H]4O[C@H]4O[C@H](CN)[C@@H](O)C[C@H]4N)[C@@H]3C2)c(F)cc2c(=O)c(C(=O)O)cn(C3CC3)c12.Cl.Cl.Cl.Cl.Cl						1 µg/mL	16	32	16
